rCAG RNA binder: r(CAG) repeat RNA binding; inhibition, % at 3 µM; hit rate 1.3% among 370,000; TO-PRO-1 dye displacement fluorescence;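 active = inhibition above the plate cutoff, the mean of all test compounds on that plate plus 3 SD, cut at about 35% in these data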;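 also: 0% = DMSO alone and 100% = 100 µM mitoxantrone as full dye displacement; higher means more dye released from RNA so lower well fluorescence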
NadD inh: NadD (S. aureus) enzyme inhibition. purified NadD enzyme, colorimetric absorbance read-out. inhibition, % at 20 µM. hit rate 0.78% among 360,000; in the data active = inhibition above about 26%
ASAP1 inh: inhibitors of human ASAP1 ArfGAP activity; Q9ULH1; ASAP1-stimulated ARF1 GTP hydrolysis, GDP FP detection; inhibition, % at 16.5 µM; hit rate 0.19% among 360,000; in the data active = inhibition above about 25%;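 also: 0% = vehicle with enzyme and substrate and 100% = no enzyme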
Target sequence (Q9ULH1 325-724 limits assumed): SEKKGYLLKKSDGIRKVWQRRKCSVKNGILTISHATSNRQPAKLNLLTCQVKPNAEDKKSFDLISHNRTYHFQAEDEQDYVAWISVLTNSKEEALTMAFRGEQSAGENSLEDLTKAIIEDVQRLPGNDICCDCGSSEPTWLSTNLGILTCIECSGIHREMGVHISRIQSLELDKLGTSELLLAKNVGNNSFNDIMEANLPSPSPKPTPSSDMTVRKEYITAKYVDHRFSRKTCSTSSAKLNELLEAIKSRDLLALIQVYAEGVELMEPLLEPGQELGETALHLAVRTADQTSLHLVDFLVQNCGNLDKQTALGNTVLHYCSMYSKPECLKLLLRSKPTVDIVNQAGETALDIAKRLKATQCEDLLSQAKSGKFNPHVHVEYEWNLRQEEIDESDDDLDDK
ARFGAP1 inh: rat ARFGAP1 inhibition; Arfgap1-stimulated ARF1 GTP hydrolysis, GDP FP detection; inhibition, % at 16.5 µM; hit rate 0.26% among 360,000;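 active = inhibition above a per-plate limit, mean inhibition of low control wells plus 3 SD, cut at about 25% in these data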;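 also: 0% = DMSO wells with enzyme and 100% = wells lacking Arfgap1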
Target sequence (Q62848 1-136 limits assumed): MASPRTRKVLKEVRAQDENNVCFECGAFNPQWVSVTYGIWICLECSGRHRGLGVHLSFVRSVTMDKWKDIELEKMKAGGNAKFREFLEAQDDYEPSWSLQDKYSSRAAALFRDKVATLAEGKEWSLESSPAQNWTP
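Material: rat Arfgap1 GAP domain (His6, aa 1-136), purified enzyme. Also added: human ARF1(Δ1-17)-GTP substrate. Compound dosing: 16.5 µM single point, 1.26% DMSO. Timing: enzyme reaction 120 min at 25 °C after 20 min preincubation. Signal: GDP detection by fluorescence polarization. Read-out basis: percent inhibition of GAP-stimulated GDP formation, scaled between DMSO and no-Arfgap1 medians.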
NadD inh conf: confirmation of Staphylococcus aureus NadD inhibitors; shares compounds with NadD inh; purified S. aureus NadD, colorimetric enzyme assay; inhibition, % at 20 µM; hit rate 13% among 2,000; AID 624309; in the data active = inhibition mostly above about 42%, no sharp cut-off; inactive = mostly below about 42%
ASAP1 inh confirm: ASAP1 inhibition confirmed | shares compounds with ASAP1 inh | ASAP1-stimulated Arf1 GTPase, GDP fluorescence polarization | inhibition, % at 16.5 µM | hit rate 37% among 620 | AID 624431;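 active = mean inhibition over triplicates exceeds the hit threshold derived for the earlier primary screening run, cut at about 25% in these data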
ARFGAP1 confirm: confirmation of rat ARFGAP1 inhibitors | shares compounds with ARFGAP1 inh | inhibition, % at 16.5 µM | hit rate 30% among 890 | ARFGAP1-stimulated ARF1 GTP hydrolysis, GDP tracer FP;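 active = average inhibition over triplicates above the hit cutoff set in the earlier primary screen, cut at about 25% in these data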;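 also: 0% = Arfgap1 plus ARF1-GTP with DMSO and 100% = wells lacking Arfgap1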
rCAG binder conf: r(CAG) RNA repeat binding, confirmation; hit rate 70% among 4,300; shares compounds with rCAG RNA binder; inhibition, % at 3 µM; TO-PRO-1 dye displacement fluorescence;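 active = inhibition above a per-plate cutoff, the mean inhibition of sample wells plus 3 SD, cut at about 35% in these data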;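 also: loss of TO-PRO-1 fluorescence as compound displaces dye from 1x1 AA loop RNA; 0% = DMSO only wells and 100% = 100 µM mitoxantrone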
DNA CAG counter: DNA CAG dye complex inhibition counter-screen; shares compounds with rCAG RNA binder; d(CAG) DNA oligo TO-PRO-1 dye displacement, fluorescence; inhibition, % at 3 µM; hit rate 94% among 4,300; AID 652068;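 active = inhibition above its plate's cutoff, the mean test-well inhibition plus 3 SD, cut at about 4.8% in these data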;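 also: 0% = DNA dye mix with DMSO and 100% = 100 µM mitoxantrone; hits displace the dye from DNA and so lower well fluorescence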
dCAG dye DR: DNA CAG dye complex inhibition, dose response counter-screen; shares compounds with rCAG RNA binder; hit rate 20% among 250; IC50, µM; DNA CAG/GTC duplex TO-PRO-1 dye displacement fluorescence; AID 686960; in the data active = IC50 below about 10 µM
* marks the source's active call; other numbers are inactive results; · = not tested or not shown. Compounds with a hit are over-represented: about 2.2% of the library has one in this group of screens.

SMILES	rCAG RNA binder	NadD inh	ASAP1 inh	ARFGAP1 inh	NadD inh conf	rCAG binder conf	DNA CAG counter	others
S=c1[nH]nc(-c2cc(-c3ccccc3)n[nH]2)n1/N=C/c1ccc(Br)s1	71*	43*	3	5	42	79*	46*
O=C(NCCc1c[nH]c2ccccc12)OCc1cn(-c2cccc(Cl)c2)nn1	4	·	·	·	·	·	·
CCN(CC)c1nc2c3c(nc4c(c3c1C#N)CC(=O)N4c1ccc(Cl)cc1)NC(C)=N2	60*	45*	5	10	27	52*	23*
COc1cc(/C=N/NC(=O)C(Cc2c[nH]c3ccccc23)NC(=O)OCC(C)C)cc([N+](=O)[O-])c1OCc1ccccc1 (centres undefined)	6	-4	-3	2	·	·	·
O=C(Cc1ccccc1)Nc1ccc(N2CCOCC2)cc1	-3	-1	8	8	·	·	·
CC(C)CC(C(=O)Nc1oc(-c2ccccc2)c(-c2ccccc2)c1C#N)N1C(=O)c2ccccc2C1=O (centres undefined)	51*	36*	4	-5	13	39*	19*
Cc1cc(C)c2nc(N3C(=O)C(O)=C(C(=O)c4ccco4)C3c3ccco3)sc2c1 (centres undefined)	81*	39*	-1	-4	46	82*	49*
Cc1ccc(S(=O)(=O)N2[C@@H](c3ccc(C(C)(C)C)cc3)C(C(=O)O)=CC[C@H]2c2ccc(C(C)C)cc2)cc1	90*	51*	-14	-41	33	74*	44*
CCCCCN(C(=O)Cc1c(C)n(CCCCC)c2ccccc12)c1ccc(Oc2cccnc2)c(C)c1	2	·	5	-12	·	·	·
COc1ccc(N2CCN(CCNS(=O)(=O)c3cccs3)CC2)cc1	0	·	·	·	·	·	·
Cc1cc(NC(=O)c2cc(-c3cccnc3)nc3c(C)c(C)ccc23)no1	3	8	7	-13	·	·	·
COc1ccc(S(=O)(=O)NCc2cccnc2)cc1NC(=O)c1ccccc1C	66*	83*	-6	1	38	59*	34*
COC(=O)c1cc(-c2ccccc2)c(=O)n2c1CCC2	0	·	·	·	·	·	·
O=C(NCc1nc2ccccc2[nH]1)C1=C[C@@H](c2ccc(Br)cc2)C[C@@H](OCc2ccc(CO)cc2)O1	4	26	18	-6	·	·	·
O=C(c1ccccc1)c1ccc2nc(-c3ccco3)c(-c3ccco3)nc2c1	42*	75*	-2	-8	19	70*	36*
CCOC(=O)C1=C(O)/C(=C/c2cc(OC)c(OC)c(OC)c2)SC1=Nc1ccc(OC)cc1	7	-16	-7	8	·	·	·
CCN1CCN(Cc2ccc(NC(=O)c3ccc(C)c(NC(=O)c4c[nH]c5cc(C(F)(F)F)ccc5c4=O)c3)cc2C(F)(F)F)CC1	15	36*	43*	45*	-5	·	·	ASAP1 inh confirm=53*;ARFGAP1 confirm=70*
Cc1cc(C)c(C)c(S(=O)(=O)Nc2ccccc2C(=O)NN2CCOCC2)c1C	21	1	-3	5	·	·	·
COc1cccc(OCc2cc(/C=N/Nc3ccc(C(=O)O)cc3)ccc2OC)c1	64*	46*	15	17	53*	74*	37*
O=C(O)C(c1ccccc1)N1C(=O)/C(=C\c2ccc(-c3ccc(Br)cc3)o2)SC1=S (centres undefined)	34	15	-10	-15	·	·	·
Cc1ccc(S(=O)(=O)N2C(c3ccc(Cl)c(Cl)c3)CC=C(C(=O)O)C2c2cccc(Cl)c2)cc1 (centres undefined)	12	·	-14	-4	·	·	·
Cc1ccc(-c2cc(C(=O)Nc3ccc(S(=O)(=O)Nc4ncccn4)cc3)c3ccccc3n2)cc1	58*	33*	2	1	38	64*	20*
COc1cccc(Nc2nc(-c3sc(NC(=O)c4ccco4)nc3C)cs2)c1	37*	30*	7	9	42*	30	17*
O=C(Nc1ccc2nc(-c3cccs3)[nH]c2c1)c1cccs1	7	-6	20	11	·	·	·
Cc1ccc(NC(=O)CN(C)C(=O)c2cc(-c3ccco3)nc3ccccc23)cc1	35*	34*	1	3	31	14	8.7*
SMILES	rCAG RNA binder	NadD inh	ASAP1 inh	ARFGAP1 inh	NadD inh conf	rCAG binder conf	DNA CAG counter	others
Cc1ccc(NC(=O)c2cc3c(s2)CCCC3)cc1S(=O)(=O)Nc1ccccc1Cl	47*	30*	2	5	14	38*	13*
CCN1CCN(Cc2ccc(NC(=O)c3cc(NC(=O)c4cncc(-c5cccs5)c4)cc(OC)c3)cc2C(F)(F)F)CC1	15	34*	37*	52*	11	·	·	ASAP1 inh confirm=82*;ARFGAP1 confirm=92*
O=C(COC(=O)c1c2c(nc3ccccc13)/C(=C\c1ccco1)CC2)NC1CCCC1	60*	64*	12	-12	51*	59*	33*
Cc1cc(C)c(NC(=O)CSc2nc3ccc(NC(=O)CSc4nnnn4Cc4ccccc4)cc3s2)c(C)c1	28	47*	-10	25*	-3	·	·	ARFGAP1 confirm=5
CCCc1ccc(-c2cc(C(=O)N/N=C/c3ccc([N+](=O)[O-])o3)c3ccccc3n2)cc1	45*	34*	13	-5	22	36*	19*
CC(=O)c1cc(-c2cccc(Cl)c2O)c(=O)n2c1CCC2	7	·	·	·	·	·	·
CCOC(=O)c1cccnc1SCC(=O)Nc1ccc(C)cc1	3	-5	0	-5	·	·	·
C=CS(=O)(=O)N(C(=C)C(=O)OC)S(C)(=O)=O	5	·	1	0	·	·	·
CN(CCC#N)C(=O)COC(=O)c1c2c(nc3ccccc13)/C(=C\c1ccco1)CC2	65*	42*	12	-24	58*	57*	31*
CCN(CC)S(=O)(=O)c1ccc(N2CCOCC2)c(NC(=O)C2CC2)c1	-3	-1	-6	5	·	·	·
COc1ccc(Br)cc1/C=c1\sc2nc(-c3ccco3)nn2c1=O	46*	40*	9	-2	13	42*	21*
Cc1ccc([N+](=O)[O-])cc1-c1ccc(/C=C(\C#N)c2[nH]nc(N)c2C#N)o1	84*	28*	41*	45*	5	63*	47*	ASAP1 inh confirm=56*;ARFGAP1 confirm=58*

Source: PubChem
